For data set [1], the system named is Trypanosoma brucei brucei. Kind of data set: Antitrypanosomal activity against Trypanosoma brucei brucei BF427 measured after 48 hrs by Alamar blue assay. The format is functional, organism-based. To be noted: BF427, 48 h. The method, boiled down:
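Bloodstream T. brucei BF427 cultured in HMI-9 medium. Exposed to serial 3-fold compound dilutions in triplicate, read with Alamar Blue at 48 h. Pentamidine isethionate control in every assay.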

A short description of data set [2]: Cytotoxicity against human CRL8155 cells assessed as growth inhibition after 48 hrs by Alamar blue assay. Format: cell-based. The procedure, abridged: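 Serial 3-fold dilutions in quadruplicate, 48 h, AlamarBlue read-out. Inhibition relative to untreated cells after subtracting a 50 µM quinacrine background. EC50 by nonlinear regression.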
On the technique in general: The colour change of resazurin is a common sign of viable cells or microbes.

Data set [3] is described as follows: Half life in mouse liver microsomes at 1.5 uM by liquid chromatography/tandem mass spectrometric analysis. Format: ADME, microsome. The procedure, abridged: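 Pooled mouse liver microsomes at 0.5 mg/ml with compound at 1.5 µM final, in duplicate. Quenched with acetonitrile at 0, 5, 10, 15, 30 and 60 min, analysed by LC-MS/MS. Testosterone and dextromethorphan run as controls.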
(In general: Liver microsomes are a subcellular fraction often used to study metabolism.)

Data set [4] relates to Mus musculus. Kind of data set: Cmax in mouse at 50 mg/kg, po administered as single dose measured 24 hrs post dose by liquid chromatography/tandem mass spectrometric analysis. The format is ADME, organism-based. On the set-up: dose 50 mg/kg, route oral. To be noted: in vivo. The method, boiled down: (§1)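 Single oral dose of 50 mg/kg to mice in Phosal 53 MCT (60%)/PEG400 (30%)/ethanol (10%). Tail blood collected at 0.5, 1, 2, 4, 6, 8 and 24 h post dose and spotted onto DMPK cards. Punched dried blood spot disks extracted with acetonitrile, quantified by LC-MS/MS.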

In data set [5] the test system is Mus musculus. Kind of data set: AUC in mouse at 50 mg/kg, po administered as single dose measured 24 hrs post dose by liquid chromatography/tandem mass spectrometric analysis. Format: ADME, organism-based. To be noted: in vivo. The procedure, abridged: as §1
A short description of data set [6]: Ratio of drug level in mouse brain to plasma at 5 mg/kg, ip administered as single dose measured 1 hr post dose by liquid chromatography/tandem mass spectrometric analysis. Format: ADME, organism-based. The procedure, abridged:
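Single IP injection of 5 mg/kg in 5% DMSO/7% Tween80/3% EtOH in 0.9% saline. At 1 h, plasma and brains collected; brains homogenized in water. Vehicle-injected mice (n=3) supplied matrix for standard curves. LC-MS/MS quantitation, with brain levels corrected for 3% v/w residual blood.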

Data set [7] in a line: Protein binding in Swiss Webster mouse plasma at 2 uM after 8 hrs by microdialysis based liquid chromatography/tandem mass spectrometric analysis. Format: ADME, cell-free. The method, boiled down:
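Compound at 2 µM in 50% pooled female Swiss Webster mouse plasma (lithium heparin) with 10X PBS, dialysed against blank 10X PBS in triplicate chambers of a microdialysis device. Incubation at 37 °C, 5% CO2 overnight or ≥8 h with shaking. Centrifuged 3000 rcf 15 min; supernatants concentrated, LC-MS/MS. Propranolol control.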

Data set [8] is described as follows: Solubility in phosphate buffered saline at pH 7.4 at 50 uM incubated overnight by liquid chromatography/tandem mass spectrometric analysis. Format: physicochemical. As to conditions: buffer, pH 7.4, 50 µM. The procedure, abridged: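 Compound at 50 µM in 1X PBS adjusted to pH 7.4, shaken overnight at 37 °C, then centrifuged 13500 rpm for 15 min at room temperature. Duplicate supernatant aliquots analysed by LC-MS/MS.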

The subject of data set [9] is Trypanosoma brucei rhodesiense. Nature of the data set: Antitrypanosomal activity against trypomastigote form of Trypanosoma brucei rhodesiense STIB900 infected in mouse assessed as cure rate at 50 mg/kg administered via oral gavage bid from day 2 to 5 post infection measured 3 times per week for first month and weekly up to 60 days by microscopic method relative to control. Format: functional.

Each structure is given as a SMILES string. Converted amounts (≈) assume the structure as drawn.

The EC50 is the concentration at which the effect is half-maximal. The term CC50 denotes the concentration that lowers cell viability or growth by half. In general, Cmax refers to the maximum level reached in the sampled fluid or tissue. By AUC is commonly meant concentration integrated over time. A higher AUC goes with more exposure. A word on the solubility: it is the concentration that dissolves in the medium under given conditions.

Regarding `CN(C)c1ccc(N2C(=O)CN(Cc3ccc(F)cc3)C2=S)cc1Cl`, in data set [1], the EC50 lay within 0.003 to 0.0032 µM. In data set [2], the cytotoxic concentration (CC50) was determined as 39 µM. Further, the t1/2 in data set [3] stood at 15 min. In [4], this compound registered a maximum concentration (Cmax) of 2100 nM. Besides, the exposure (AUC) in [5] came out at 1376 µmol·min/L. In addition, in data set [6], the BPR is listed as 0.74. For the same compound, in data set [7], the PPB was 88.8%. In [8], this compound came in with a solubility of 2.1 µM (≈ 0.794 µg/mL). In addition, in [9], the Activity was found to be 100%.

The values are drawn from ChEMBL document CHEMBL4190338, “1-Benzyl-3-aryl-2-thiohydantoin Derivatives as New Anti-Trypanosoma brucei Agents: SAR and in Vivo Efficacy” (ACS Med Chem Lett, 2017).
